Compound activity (PubChem)
eIF2B yeast act – GCN4-lacZ reporter reduction in eIF2B-epsilon mutant yeast, primary screen, S. cerevisiae, eIF2B-epsilon R284H, Beta-Glo luminescence. inhibition, % at 25 µM (by protocol). actives 0.91% (n = 27,000). AID 688, 2007;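 active = mutant luminescence inhibited past about 50% while wild type luminescence and mutant growth stay under set limits, limit read from the data; inconclusive = mutant versus wild type luminescence inhibition gap past a set limit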
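Times: 16 h growth with compound at 30 °C, 90 min Beta-Glo step; Assay system: yeast eIF2B-epsilon R284H mutant carrying GCN4–beta-galactosidase fusion; Measure: % inhibition of reporter signal and growth versus controls; Dosing: one concentration, 25 µM, 0.25% DMSO; Buffer or medium: YPD yeast growth medium; Measured by: Beta-Glo luminescence plus absorbance at 595 nm.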
Yeast growth tox – yeast growth toxicity, wild-type and mutant, primary screen, cytotoxicity control for eIF2B function restoration project, wild-type and eIF2Bepsilon R284H mutant, A595. S. cerevisiae wild-type growth, A595 turbidity, 16 h. AID 685, 2007. actives 0.3% (n = 30,000). growth inhibition, % at 25 µM (by protocol);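 active = mutant and wild-type yeast strains alike exhibit over 30% growth inhibition; inconclusive = a strain exceeds 50% while the second remains under 30%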;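 note: 0% = untreated cell controls and 100% = YPD media blanks without cells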
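Schedule: 16 h growth with compound, 30 °C. System: yeast, wild-type or eIF2Bepsilon-R284H mutant. Doses: one dose, 25 µM compound[…]. Buffer or medium: YPD. Signal: turbidity measured as absorbance at 595 nm. Read-out basis: growth inhibition (%) versus cell controls and blanks.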
An asterisk follows results filed as active. Shown are actives, neighbours in structure and some others; about 1.1% of the full set was active somewhere.

`COc1ccc(NC(C)=O)cc1NC(C)C(=O)Nc1cccc2ccccc12` (stereo unspecified) gave eIF2B yeast act 21.6 and Yeast growth tox -31.1.
`Cc1cc2c(c(=O)n1CCCn1ccnc1)C(c1ccco1)C(C#N)=C(N)O2` (stereo unspecified) gave eIF2B yeast act -21.9 and Yeast growth tox 10.8.
CCOCC(=O)Nc1cccc(NC(C)=O)c1 was read as eIF2B yeast act 72.2* and Yeast growth tox -0.3.
Screening CCC(C)(C)n1nnnc1CN(Cc1cccs1)Cc1cc2cc(OC)ccc2[nH]c1=O returned eIF2B yeast act 64.1* and Yeast growth tox 1.8.
For CCOc1ccc(C2C(C#N)=C(N)N3C(=C2C#N)Sc2ccccc23)cc1 (stereo unspecified) the results were eIF2B yeast act 53.5* and Yeast growth tox 0.3.
COc1ccccc1-n1nc(C(=O)Nc2ccc3c(c2)OCO3)c2ccccc2c1=O was read as eIF2B yeast act 50.2* and Yeast growth tox -13.2.
`CCCOC(=O)c1ccc(Oc2cn[nH]c2-c2ccc(OC)cc2O)cc1` gave eIF2B yeast act 29.0 and Yeast growth tox 60.0*.
`CSc1ccccc1C(=O)NCC1CCCO1` (stereo unspecified) gave Yeast growth tox 13.2.
`O=C(NC1CCCCC1)Sc1ccc(Cl)cc1` gave eIF2B yeast act 9.4 and Yeast growth tox 40.9*.
`Cc1cc2n(c(=O)c1C#N)CCCN2c1cccc(Cl)c1` gave eIF2B yeast act 44.7 and Yeast growth tox -3.2.
`CN1CCN(C2=Cc3ccccc3Sc3cc(F)c(F)cc32)CC1` gave eIF2B yeast act 75.3 and Yeast growth tox 94.2*.
Screening CC1=NN(/C(=N\c2nnc(C)s2)Nc2ccc(C(C)(C)C)cc2)[C@H](c2ccc(C)cc2)S1 returned Yeast growth tox 10.6.
Screening Oc1c(CN2CCOCC2)cc(-c2ccccc2)cc1CN1CCOCC1 returned eIF2B yeast act 6.3 and Yeast growth tox 38.9.
Screening CCOC(=O)c1c(N)nn(C(C)=O)c1-c1ccccc1 returned eIF2B yeast act 53.8* and Yeast growth tox -2.9.
`O=C1c2ccsc2SCCN1Cc1c(Cl)cccc1Cl` gave eIF2B yeast act 19.2 and Yeast growth tox 9.2.
Screening Cc1cc(C)c(C(N)=O)c(Nc2cccc3ccccc23)n1 returned Yeast growth tox -3.2.
For O=c1c(Cl)c(NCCCO)cnn1-c1nc2ccccc2[nH]1 the results were eIF2B yeast act 55.8* and Yeast growth tox 29.0.
Screening COC(=O)c1ccc(NC(=O)CN(Cc2ccc(Cl)cc2)S(C)(=O)=O)cc1 returned eIF2B yeast act 16.7 and Yeast growth tox 16.1.
Screening CC(C)c1ccccc1OCCCCCNCCO returned eIF2B yeast act 12.9 and Yeast growth tox 4.2.
O=C(Cc1ccccc1)N(c1ccc(F)cc1)C1C=CS(=O)(=O)C1 (stereo unspecified) was read as eIF2B yeast act 56.1* and Yeast growth tox 7.3.
For CCn1c(=O)cc(OCC(=O)N(C)C2CCCCC2)c2ccccc21 the results were eIF2B yeast act 22.5 and Yeast growth tox 20.5.
CC1CCN(C(=O)CCNC(=O)Cn2cnc3sc4c(c3c2=O)CCCC4)CC1 was read as eIF2B yeast act 17.1 and Yeast growth tox 3.1.
CC(C)C(=O)N(c1ccc(F)cc1)C1C=CS(=O)(=O)C1 (stereo unspecified) was read as eIF2B yeast act 22.7 and Yeast growth tox 25.3.
For Cc1c(O)c(CN2CCCC2)cc2c1oc(=O)c1ccccc12 the results were eIF2B yeast act 58.1* and Yeast growth tox -2.3.
Screening CC(C)(Oc1ccc(Cl)cc1)C(=O)Nc1ccncc1 returned Yeast growth tox 75.7*.
CCOC(=O)Cn1c(=O)c2c(nc3n2CCN3c2ccc(C)cc2)n(C)c1=O was read as eIF2B yeast act -21.5 and Yeast growth tox 10.4.
Screening CCC(=O)N1CCc2cc(S(=O)(=O)NC(C(=O)NCc3ccc(F)cc3)C(C)C)ccc21 (stereo unspecified) returned eIF2B yeast act 27.3 and Yeast growth tox 1.8.
Screening CCOC(=O)COc1ccc(S(=O)(=O)NCc2ccncc2)cc1 returned eIF2B yeast act -1.5 and Yeast growth tox -11.1.
O=c1c(C(c2ccccc2)c2c(O)sc3ccccc3c2=O)c(O)sc2ccccc12 was read as eIF2B yeast act 8.2 and Yeast growth tox -13.5.
Screening CCOC(=O)c1c(NC(=O)c2c(Br)cnn2CC)sc(C)c1C returned eIF2B yeast act 26.3 and Yeast growth tox -16.8.
`COCCOC(=O)CC1=NC(=O)CS1` gave eIF2B yeast act 0.7 and Yeast growth tox 21.2.
`COC(=O)c1cc2ccccc2oc1=O` gave eIF2B yeast act 23.1 and Yeast growth tox 4.5.
`O=C(OCn1ncc(Br)c(Br)c1=O)c1c(F)cccc1F` gave Yeast growth tox 81.6*.
COc1cc(/C=C2\C(=O)N(CCC#N)N=C2C)c(Br)cc1OC(C)C was read as eIF2B yeast act 53.0* and Yeast growth tox -16.8.
Screening CCOC(=O)COc1ccc(S(=O)(=O)N2CCN(C(=O)OCC)CC2)cc1 returned eIF2B yeast act 11.1 and Yeast growth tox 8.6.
O=C(CNC(=O)c1ccc(Cl)cc1Cl)NCCCn1ccnc1 was read as eIF2B yeast act 23.8 and Yeast growth tox 22.7.
Brc1ccc(CN2CCSCC2)cc1 was read as eIF2B yeast act 10.8 and Yeast growth tox 8.8.
Screening COC(=O)c1nn2c(C(F)(F)F)cc(-c3ccc(Br)o3)nc2c1Br returned eIF2B yeast act 54.1* and Yeast growth tox -31.1.
For O=C(CCN1CCN(C(=O)c2ccco2)CC1)Nc1ccc(F)cc1 the results were eIF2B yeast act 68.7* and Yeast growth tox -14.3.
For CCOC(=O)Cn1c(=O)c2c(nc3n2CCN3Cc2ccccc2)n(C)c1=O the results were eIF2B yeast act 53.1* and Yeast growth tox 4.1.
For CCOC(=O)COc1ccc(S(=O)(=O)NCc2ccco2)cc1 the results were eIF2B yeast act 53.5* and Yeast growth tox -9.5.
`CCn1nc(C)c(NS(=O)(=O)c2ccccc2)c1C` gave eIF2B yeast act -31.6 and Yeast growth tox 20.8.
CCOc1ccccc1NC(=O)C1CCCCN1S(=O)(=O)c1ccc(F)cc1 (stereo unspecified) was read as eIF2B yeast act 21.2 and Yeast growth tox 26.5.
C=CCOc1ccc(CNc2nccs2)cc1OC was read as eIF2B yeast act 0.1 and Yeast growth tox -5.9.
Cc1ccc(C)c(N2CCN(C(=O)Cn3c(=O)[nH]c4ccsc4c3=O)CC2)c1 was read as Yeast growth tox 47.2.
For Cc1ccc(C)c(N(C)S(=O)(=O)c2cccc3nsnc23)c1 the results were eIF2B yeast act 2.8 and Yeast growth tox 0.2.
Screening Cc1ccccc1NCCNc1ccccc1C returned eIF2B yeast act 18.8 and Yeast growth tox 8.8.
COCCN(C(=O)c1ccco1)C(C(=O)NC1CCCC1)c1cccs1 (stereo unspecified) was read as Yeast growth tox -0.6.
